Assay results pooled from the literature.

CC(C)(O)c1ccccc1-c1ccc2[nH]c(/C=C/c3ccc(C(F)(F)F)cc3)nc2c1 has an MRT of 99.5 h (male human, plasma; oral, 50 mg, single dose, fasted, healthy volunteers).
The concentration of c1ccc(-c2nc(N3CCC(c4ccccn4)C3)c3ccccc3n2)nc1 (stereo not shown) is reported as 0.826 µg/mL (female BALB/c mouse, plasma; oral, 50 mg/kg, 4 h).
The concentration of O=S(=O)(c1ccc(-c2ccc3nccc(Nc4ccncn4)c3c2)cc1)N1CCOCC1 is reported as 2.34 µg/mL (female BALB/c mouse, plasma; intraperitoneal, 10 mg/kg, 4.8 min).
For CC(C)(C)c1ccc(O)c(CN(Cc2cc(C(C)(C)C)ccc2O)C2CCC(NC(N)=O)CC2)c1 (stereo not shown), the half-life was 7.1 h (male C57BL/6 mouse, brain; intraperitoneal, 5 mg/kg, single dose).
Cn1cnc2c(F)c(Nc3ccc(Br)cc3Cl)c(C(=O)NOCCO)cc21 gave a half-life of 2.7 h (nude mouse, liver; oral, 10 mg/kg, single dose, tumour-bearing).
The half-life of CCc1cc(C(=O)NC)c2nccc(N3CCc4c(cc(Cn5ccnc5)cc4-c4cn(C)nc4C(F)(F)F)C3=O)c2c1 is reported as 0.8 h (male CD-1 mouse, plasma; intravenous, 3 mg/kg).
Oc1cccc(/C=C/c2ccccc2)c1 has a chromatographic logP of greater than 3.14 (HPLC).
O=C(O)C1CCN(c2ncc(-c3ccc4c(c3)OCCCO4)s2)CC1 gave a concentration of 1.65 µg/mL (male Swiss mouse, plasma; oral, 30 mg/kg, 12 h, single dose).
CC(C)CN(C[C@@H](O)[C@H](Cc1ccccc1)NC(=O)O[C@H]1CO[C@H]2OCC[C@H]21)S(=O)(=O)c1ccc(N)cc1 has a concentration of 0.0239 µg/mL (BALB/c mouse, plasma; intravenous, 2.5 mg/kg, 3 h).
COc1cc(/C=C/c2ccc(O)cc2)cc(OC)c1 gave a chromatographic logP of greater than 3.14 (HPLC).
With CC[C@H](C)[C@@H]1NC(=O)[C@@](C)(NC(=O)[C@H](CCCNC(=N)N)NC(=O)[C@H](CC(C)C)NC(=O)[C@@H](NC(=O)[C@H](CCC(N)=O)NC(=O)[C@H](CC(C)C)NC(C)=O)[C@@H](C)O)CCCC=CCCC[C@@](C)(C(=O)N[C@@H](CC(C)C)C(=O)N[C@@H](Cc2ccc3ccccc3c2)C(N)=O)NC(=O)[C@H](CCCNC(=N)N)NC(=O)[C@H](CCC(N)=O)NC1=O the half-life was 10.6 h (male BALB/c mouse, plasma; intramuscular, 5 mg/kg).
With CCCN(CCC)CCc1cccc2c1CC(=O)N2 the hepatocyte CLint was 16.3 µL/min/10⁶ cells (metabolic stability; dog, hepatocytes; 1 µM).
With CC(C)Oc1cccc(-c2cnc(N3CCC(C(N)=O)CC3)s2)c1 the concentration was 0.206 µg/mL (male Swiss mouse, plasma; oral, 30 mg/kg, 2 h, single dose).
For COc1cc(O)cc(/C=C/c2ccccc2)c1, the chromatographic logP was greater than 3.14 (HPLC).
O=c1nc(N2CCN(CC3CCCCC3)CC2)sc2c([N+](=O)[O-])cc(C(F)(F)F)cc12 gave a concentration of 0.015 µg/mL (CD-1 mouse, lung; intravenous, 10 mg/kg, 24 h).
With CC(C)(Nc1nc(-c2ccccn2)nc2ccccc12)c1ccccn1 the concentration was 5.86 µg/mL (female BALB/c mouse, plasma; oral, 50 mg/kg, 8 h).
CCc1ccc(Cc2cc([C@@H]3O[C@H](CO)[C@@H](O)[C@H](O)[C@H]3O)cc3c2CCC3)cc1 has a half-life of 3.1 h (male C57BL/6 mouse, plasma; oral, 0.3 mg/kg).
CS(=O)(=O)CCC#N has an MRT of 30.5 h (human, plasma; oral, 100 mg, single dose, fasted).
The logP of O=C1NN=C(N=Cc2ccc(O)cc2O)C1=NNn1c(-c2ccccc2)nc2ccccc2c1=O is reported as 3.38.
For N#CN1C[C@H](n2nc(-c3ccc(Oc4ccc(Cl)cn4)cc3)c(C(N)=O)c2N)CCC12CC2, the MRT was 31.6 h (human, plasma; oral, 600 mg, fasted).
CC1=NN(CNc2ccccn2)C(=O)C1=NNn1c(-c2ccccc2)nc2ccccc2c1=O has a logP of 3.87.
The MRT(0-t) of c1cnc2ccc(Nc3nc(NC4CC4)c4nc[nH]c4n3)cc2c1 is reported as 5.7 h (human, plasma; oral, 200 mg/m², patients).
